Results collected from several papers.
Each line is one published result; the experiments were not run side by side.

OCc1ccc(N(Cc2ccc(F)cc2)CC2CC2)cc1Cl  inhibition (RBE; cell growth or viability, ATP luminescence; 46 µM, 72 h): 55%
O=C(NCCN1CCCCC1)c1ccc(-c2nc3ccc4[nH]ncc4c3c3c2CCCC3)cc1  GI50 (MV4-11; cell growth or viability, resazurin; 72 h): 1700 nM
OCc1ccc(-c2nn(Cc3cccc(Cl)c3)c3ccccc23)o1  inhibition (RBE; cell growth or viability, ATP luminescence; 46 µM, 72 h): 75%
CN(C)CCNC(=O)c1ccc(-c2nc3ccc4[nH]ncc4c3c3c2CCCCC3)nc1  GI50 (MV4-11; cell growth or viability, resazurin; 72 h): 236 nM
NCCC(=O)Nc1ccccc1/N=c1\cc(-c2ccc3nc(N)oc3c2)oc2cc(O)ccc12  inhibition (MDA-MB-468; cell growth or viability, CCK-8; 1 µM): 10.5%
O=C(NCCN1CCCC1)c1ccc(-c2nc3ccc4[nH]ncc4c3c3c2CCCC3)cc1  GI50 (MV4-11; cell growth or viability, resazurin; 72 h): 366 nM
CC1(C)S[C@@H]2[C@H](NC(=O)[C@H](N)c3ccccc3)C(=O)N2[C@H]1C(=O)O  MIC (Micrococcus luteus; microbial growth, broth dilution; ATCC4698): 1.35 µM
NCCC(=O)Nc1ccc(/N=c2\cc(-c3ccc4c(c3)OCO4)oc3ccccc23)cc1  inhibition (MDA-MB-468; cell growth or viability, CCK-8; 1 µM): 6.16%
Cc1ccccc1Cn1nc(-c2ccc(CO)o2)c2ccccc21  inhibition (RBE; cell growth or viability, ATP luminescence; 46 µM, 72 h): 61%
NCCCCC(=O)Nc1ccccc1/N=c1\cc(-c2ccc3c(c2)OCO3)oc2ccccc12  inhibition (MDA-MB-468; cell growth or viability, CCK-8; 1 µM): -0.27%
CC(=O)NC[C@H]1CN(c2ccc(N3CCOCC3)c(F)c2)C(=O)O1  MIC (Staphylococcus aureus; microbial growth, agar dilution; ATCC29213): 2 µg/mL
NCCC(=O)Nc1ccccc1/N=c1\cc(-c2ccc3nc(N)oc3c2)oc2ccc(F)cc12  inhibition (MDA-MB-468; cell growth or viability, CCK-8; 1 µM): 59.8%
COCc1ccc(-c2nn(Cc3ccccc3)c3ccccc23)o1  inhibition (RBE; cell growth or viability, ATP luminescence; 46 µM, 72 h): 49%
Cc1n[nH]c2ccc3nc(-c4ccc(C(=O)NCCN(C)C)cc4F)c4c(c3c12)CCCC4  GI50 (MV4-11; cell growth or viability, resazurin; 72 h): 27 nM
NCCC(=O)Nc1ccccc1/N=c1\cc(-c2ccc3nc(N)oc3c2)oc2ccc(O)cc12  inhibition (MDA-MB-468; cell growth or viability, CCK-8; 1 µM): 40.2%
